# Target: Concanavalin A (Con A) (Canavalia ensiformis, UniProt P02866)
# Type: binding
# Method in brief: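 Gold chip with mixed carboxyl/hydroxyl dithiol monolayer, aminoethoxyethyl mannoside coupled by EDC/NHS; hydroxyl-only reference flowcell. Con A (2 μM monomer) mixed 1:1 with test compound, equilibrated ≥1 h, then injected at 10 μL/min in 10 mM PBS pH 7.4, 25 °C. Methyl-mannose/HCl regeneration. Glycodendrimers run in triplicate, 2-fold series 50 μg/mL–39 ng/mL. Double-referenced equilibrium responses were fitted to a four-parameter logistic to give IC50.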
# Concanavalin A (Con A), sequence (P02866 164-281 limits assumed): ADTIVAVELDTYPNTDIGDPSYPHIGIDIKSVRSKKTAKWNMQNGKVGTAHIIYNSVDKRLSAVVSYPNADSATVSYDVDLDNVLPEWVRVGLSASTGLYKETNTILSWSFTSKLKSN
# Concanavalin A (Con A), sequence (P02866 30-148 limits assumed): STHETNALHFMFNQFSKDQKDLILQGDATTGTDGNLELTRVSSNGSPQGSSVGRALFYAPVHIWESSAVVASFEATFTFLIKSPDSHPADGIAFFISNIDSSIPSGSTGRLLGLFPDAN
smiles,measurement,value
CO[C@H]1O[C@H](CO)[C@@H](O)[C@H](O)[C@@H]1O [Methyl mannose],IC50,240 µM

# From publication PMC2925318 (Tetrahedron, 2010)
